Experimental data as given in ChEMBL document CHEMBL3045942, “Design, synthesis, and anti-tobacco mosaic virus (TMV) activity of phenanthroindolizidines and their analogues” (2012).

What was measured:
Type in all cases: functional
Tobacco mosaic virus [1] = experiment: In vivo antiviral activity against Tobacco mosaic virus (TMV) inoculated left side of Nicotiana tabacum L. leaves assessed as inactivation effect at 100 ug/mL co-incubated with virus measured after 3 to 4 days
Summary of the method: (§1)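 Inactivation test in N. tabacum var. Xanthi nc. Virus was mixed with an equal volume of compound solution for 30 min and the mixture inoculated on the left leaf half. The right half received a solvent–virus mixture as control. Local lesions were counted 3–4 days after inoculation. Inhibition % was calculated from mean lesion numbers of control versus treated halves. Three replicates.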

Tobacco mosaic virus [2] = experiment: Antiviral activity against Tobacco mosaic virus (TMV) inoculated in 5-6 growth stage leaf assessed as inhibition effect at 500 ug/mL at 25 degC after 72 hr by half-leaf method
Summary of the method: (§2)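 Half-leaf assay on fresh leaves of Nicotiana tabacum var. Xanthi nc at the 5–6 growth stage. Leaves were rub-inoculated with leaf juice (TMV 5.88 × 10−2 μg mL−1) and cut in halves along the main vein. One half was immersed in compound solution and the other in double-distilled water for 20 min, then kept at 25 °C for 72 h. Inhibition % = (mean control lesions − mean treated lesions)/mean control lesions × 100. At least 3 replicates.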

Tobacco mosaic virus [3] = experiment: In vivo antiviral activity against Tobacco mosaic virus (TMV) inoculated right side of Nicotiana tabacum L. leaves assessed as protection effect at 500 ug/mL preincubated 12 hr before viral challenge measured after 3 to 4 days
Summary of the method: (§3)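 Protective test on same-age growing Xanthi nc tobacco leaves. Compound solution was smeared on the left half and solvent on the right half as control. After 12 h, leaves were inoculated with TMV applied by brush. Inhibition % = (mean control lesions − mean treated lesions)/mean control lesions × 100. Three replicates.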

Tobacco mosaic virus [4] = experiment: Antiviral activity against Tobacco mosaic virus (TMV) inoculated in 5-6 growth stage leaf assessed as inhibition effect at 100 ug/mL at 25 degC after 72 hr by half-leaf method; summary of the method: as §2
Tobacco mosaic virus [5] = experiment: In vivo antiviral activity against Tobacco mosaic virus (TMV) inoculated left side of Nicotiana tabacum L. leaves assessed as inactivation effect at 500 ug/mL co-incubated with virus measured after 3 to 4 days; summary of the method: as §1
Tobacco mosaic virus [6] = experiment: In vivo antiviral activity against Tobacco mosaic virus (TMV) pre-inoculated Nicotiana tabacum L. leaves assessed as curative effect at 100 ug/mL measured after 3 to 4 days
Summary of the method: (§4)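 Curative test on same-age growing Xanthi nc leaves. Whole leaves were first inoculated with TMV (6.0 × 10−3 mg mL−1), then washed with water and dried. Compound solution was smeared on the left half and solvent on the right half as control. Local lesions were counted 3–4 days after inoculation, and inhibition % was derived from mean lesion numbers. Three replicates.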

Tobacco mosaic virus [7] = experiment: In vivo antiviral activity against Tobacco mosaic virus (TMV) inoculated right side of Nicotiana tabacum L. leaves assessed as protection effect at 100 ug/mL preincubated 12 hr before viral challenge measured after 3 to 4 days; summary of the method: as §3
Tobacco mosaic virus [8] = experiment: In vivo antiviral activity against Tobacco mosaic virus (TMV) pre-inoculated Nicotiana tabacum L. leaves assessed as curative effect at 500 ug/mL measured after 3 to 4 days; summary of the method: as §4
Tobacco mosaic virus [9] = experiment: Antiviral activity against Tobacco mosaic virus (TMV) assessed as inhibition at 500 ug/mL
Summary of the method: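 Half-leaf method on fresh Nicotiana tabacum var. Xanthi nc leaves at the 5–6 growth stage. Leaves were inoculated by juice-leaf rubbing with TMV at 5.88 × 10−2 μg mL−1, then cut in halves along the main vein. Halves were immersed 20 min in compound solution or double-distilled water as control, then kept 25 °C for 72 h. Inhibition % = (mean control lesions − mean treated lesions)/mean control lesions × 100. At least 3 replicates.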

Tobacco mosaic virus [10] = experiment: Antiviral activity against Tobacco mosaic virus (TMV) assessed as inhibition at 1 ug/mL

| Compound | Activity (Tobacco mosaic virus [1]) | inhibition at 500 µg/mL (Tobacco mosaic virus [2]) | Activity (Tobacco mosaic virus [3]) | inhibition at 100 µg/mL (Tobacco mosaic virus [4]) | Activity (Tobacco mosaic virus [5]) | Activity (Tobacco mosaic virus [6]) | Activity (Tobacco mosaic virus [7]) | Activity (Tobacco mosaic virus [8]) | inhibition at 500 µg/mL (Tobacco mosaic virus [9]) | inhibition at 1 µg/mL (Tobacco mosaic virus [10]) |
| --- | --- | --- | --- | --- | --- | --- | --- | --- | --- | --- |
| COc1ccc2c3c(c4cc(OC)c(OC)cc4c2c1)CN1CCC[C@@H]1C3 | 23.6% | 56.5% | 60.5% | 32.9% | 48.9% | 24.5% | 31.7% | 44.7% | – | – |
| COc1cc2c3c(c4cc(OC)c(OC)cc4c2cc1OC)CN1CCC[C@H]1C3 [(S)-TYLOPHORINE] | 34.2% | 54.1% | 56.8% | 36.9% | 50.5% | 37% | 28.6% | 53.8% | – | – |
| COc1ccc2c3c(c4cc(OC)c(OC)cc4c2c1)[C@H](O)[C@@H]1CCCN1C3 | 0% | 51.2% | 21.2% | 23% | 24.8% | 0% | 0% | 19.3% | – | – |
| CC(=O)N1CN(C(C)=O)C(=O)NC1=O | – | – | – | – | – | – | – | – | 50% | – |
| COc1cc2c3c(c4cc(OC)c(OC)cc4c2cc1OC)NC(=O)[C@H]1CCCN1C3 | 21.2% | 32.2% | 36.4% | 20% | 34.9% | 18.9% | 19.7% | 35.7% | – | – |
| COc1cc2c3c(c4cc(OC)c(OC)cc4c2cc1OC)[C@H](O)[C@@H]1CCCN1C3 | 32.9% | 62.4% | 63.7% | 34.7% | 57.8% | 30.6% | 20% | 61.9% | – | – |
| COc1cc2c3c(c4cc(OC)c(OC)cc4c2cc1OC)[C@@H](O)[C@H]1CCCN1C3 | 26.7% | 51.2% | 53.9% | 23% | 49.2% | 32.8% | 26.5% | 43.4% | – | – |
| COc1cc2cc(C(=O)N3CCC[C@H]3C)c3cc(OC)c(OC)cc3c2cc1OC | 9.6% | 38.4% | 43.3% | 15.3% | 31.3% | 6.2% | 18.9% | 30.1% | – | – |
| COc1cc2c3c(c4cc(OC)c(OC)cc4c2cc1OC)C(=O)N1CCC[C@H]1C3 | 20.5% | 48.1% | 43.5% | 30.9% | 37% | 14.8% | 23.4% | 30.1% | – | – |
| O=C1NCNC(=O)N1 | – | – | – | – | – | – | – | – | 50% | – |
| COc1cc2c3c(c4cc(OC)c(OC)cc4c2cc1OC)C(=O)n1cccc1C3 | 8.5% | 15.3% | 21.5% | 0% | 22.6% | 0% | 5.3% | 17.5% | – | – |
| COc1ccc2c3c(c4cc(OC)c(OC)cc4c2c1)C[C@@H]1CCCN1C3 [HYPOESTESTATIN 1] | 37.2% | 60.2% | 56.4% | 30.5% | 51.1% | 26.7% | 28.4% | 55.5% | – | – |
| COc1ccc2c3c(c4cc(OC)c(OC)cc4c2c1)[C@@H](O)[C@H]1CCCN1C3 | 14.2% | 43.5% | 39.6% | 21.6% | 38.5% | 10.2% | 7.3% | 34.9% | – | – |
| COc1ccc2c3c(c4cc(OC)c(OC)cc4c2c1)C[C@H]1CCCN1C3 [(-)-ANTOFINE] | 15.3% | 52.8% | 45.5% | 27.4% | 42.7% | 19.4% | 20.4% | 46% | – | – |
| COc1cc2c3c(c4cc(OC)c(OC)cc4c2cc1OC)NC(=O)[C@@H]1CCCN1C3 | 22.2% | 34.8% | 29.7% | 4.6% | 32.9% | 0% | 7.6% | 31.5% | – | – |
| COc1ccc2c3c(c4cc(OC)c(OC)cc4c2c1)CN1CCC[C@H]1[C@H]3O | 0% | 45.2% | 41.3% | 29.6% | 32.4% | 17.2% | 24.5% | 40% | – | – |
| COc1ccc2c3c(c4cc(OC)c(OC)cc4c2c1)CN1CCC[C@@H]1[C@@H]3O | 33.3% | 47.7% | 54.4% | 33.1% | 51.2% | 27.8% | 30.2% | 56.2% | – | – |
| CNCC(=O)N[C@@H](CO)C(=O)N[C@H]1[C@H](O)[C@@H](O)[C@H](n2ccc(N)nc2=O)O[C@@H]1C(N)=O [NINGNANMYCIN] | 37.7% | 71.4% | 66.6% | 30.4% | 68.5% | 18.9% | 25.2% | 56% | – | – |
| COc1cc2c3c(c4cc(OC)c(OC)cc4c2cc1OC)NC[C@@H]1CCCN1C3 | 20.3% | 50% | 53.6% | 18.5% | 42.5% | 22.7% | 28.5% | 44.6% | – | – |
| COc1ccc2c3c(c4cc(OC)c(OC)cc4c2c1)CN1CCC[C@H]1C3 | 40.3% | 71.2% | 70.2% | 50% | 59.8% | 43.7% | 51.3% | 65.1% | – | – |
| COc1cc2cc(CN3CCC[C@H]3C)c3cc(OC)c(OC)cc3c2cc1OC | 0% | 29.8% | 39.6% | 0% | 25.2% | 0% | 13.1% | 25.8% | – | – |
| COc1cc2c3c(c4cc(OC)c(OC)cc4c2cc1OC)NC[C@H]1CCCN1C3 | 12.6% | 40.4% | 46.5% | 23.1% | 31.5% | 28.7% | 33.7% | 44.6% | – | – |
| NC(=O)c1ncn([C@@H]2O[C@H](CO)[C@@H](O)[C@H]2O)n1 [RIBAVIRIN] | 9.8% | 40% | 38.9% | 12.5% | 33.8% | 8.2% | 7.5% | 36.7% | – | – |
| COc1cc2c3c(c4ccc(O)cc4c2cc1OC)CN1CCC[C@@H]1C3 | – | – | – | – | – | – | – | – | – | 70% |
| COc1cc2c3c(c4cc(OC)c(OC)cc4c2cc1OC)CN1CCC[C@@H]1C3 [TYLOPHORINE] | 15.1% | 49.7% | 47.6% | 21.1% | 39% | 26.4% | 22.5% | 44.2% | – | – |
